One data set relates to Cortical neurone. Nature of the data set: Inhibition of etoposide-induced death of mouse E15.5 cortical neurones. The data set is classed as functional. The method, boiled down: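 Primary cortical neurons from E15 wild-type mouse embryos were exposed to etoposide at 1.25 and 2.5 µM, with compound alongside DMSO. Etoposide alone served as the control. Live cells were stained with calcein-AM for 45 min, quenched with hemoglobin, and whole wells were imaged and counted automatically. Survival is relative to untreated cultures set to 100%. At least six independent experiments were run, each in triplicate.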

The species entered for the next data set is Mus musculus. Nature of the data set: Toxicity against mouse E15.5 cortical neurones at 10 uM. The conditions noted are these: in vitro. The method, boiled down: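 E15 mouse primary cortical neurons were cultured in neurobasal/B27 and exposed to compound at 10 µM. Live cells were counted after calcein-AM staining, with hemoglobin quench and whole-well imaging. Each experiment was repeated at least six times.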

The target in data set [1] is Cellular tumor antigen p53 (Mus musculus) (UniProt P02340). Nature of the data set: Inhibition of p53-mediated increase in p21/WAF1 level at 300 nM. The data set is classed as functional. The following applies: filed as antagonist. The method, boiled down: (§1)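 Wild-type E15 mouse cortical neurons were kept 3 days in vitro in neurobasal/B27 and treated with etoposide to trigger p53 activation. Time-course and concentration-dependent experiments were run. p21/WAF1 protein was detected by western blot of total extracts made in boiling SDS/Tris buffer.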
Sequence of Cellular tumor antigen p53 (Mus musculus) (P02340 whole entry): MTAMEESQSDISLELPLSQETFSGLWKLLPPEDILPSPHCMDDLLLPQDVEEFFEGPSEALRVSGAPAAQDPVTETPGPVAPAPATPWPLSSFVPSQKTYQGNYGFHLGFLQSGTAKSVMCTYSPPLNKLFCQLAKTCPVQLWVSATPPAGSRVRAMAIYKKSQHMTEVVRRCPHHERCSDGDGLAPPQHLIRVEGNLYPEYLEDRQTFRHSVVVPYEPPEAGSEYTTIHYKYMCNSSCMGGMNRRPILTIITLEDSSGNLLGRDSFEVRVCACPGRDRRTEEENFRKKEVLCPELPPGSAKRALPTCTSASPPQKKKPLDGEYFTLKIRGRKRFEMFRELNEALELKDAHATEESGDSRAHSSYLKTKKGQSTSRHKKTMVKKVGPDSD

The species named for data set [2] is Rattus norvegicus. Nature of the data set: Protection against axotomy-induced RGC apoptosis in Wistar rat intravitreally injected with 0.06 uM. Type of data set: functional. The procedure, abridged:
(§2)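 Adult male Wistar rats (300-400 g) had the optic nerve transected, and RGCs were retrogradely labeled with FluoroGold placed on the stump. Compound or vehicle (DMSO 2%), 3 µL, was injected intravitreally on days 0, 3 and 7. Eyes were taken on day 14 and retinas flat-mounted. FG-positive RGCs were counted blind in fields at three eccentricities. Groups had n = 3-6, with DMSO as baseline; results are given as mean ± sem.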

In data set [3] the target is Cellular tumor antigen p53 (Mus musculus) (UniProt P02340). Nature of the data set: Inhibition of p53-mediated increase in p21/WAF1 level at 30 nM. Type of data set: functional. The conditions noted are these: filed as antagonist. The procedure, abridged:
as §1

Data set [4] is filed under the species Rattus norvegicus. Nature of the data set: Protection against axotomy-induced RGC apoptosis in Wistar rat intravitreally injected with 6 uM. Type of data set: functional. The method, boiled down: as §2

Structures are written as SMILES. The source made the active and inactive calls. The rule behind the calls is not given here.

`Br.N=c1sc2c(n1C/C(=N/O)c1ccc([N+](=O)[O-])cc1)CCCC2`: the result in the data set on Cortical neurone was inactive. In addition, the Activity result in the data set filed under Mus musculus is “Non-toxic”.
As for `Br.COc1ccc(C(=O)Cn2c3c(sc2=N)CC2CCCCC2C3)cc1` (stereo not given), the Activity result in the data set listed under Mus musculus is “Non-toxic”.
For `Br.N=c1sc2c(n1CC(=O)c1ccc([N+](=O)[O-])cc1)CCCC2`, the outcome in the data set on Cortical neurone was Active. The Activity result in data set [1] is “Antagonist”; in the data set filed under Rattus norvegicus [2] it was 150%; in the data set listed under Mus musculus, “Non-toxic”.
For `O=[N+]([O-])c1ccc(-c2cn3c4c(sc3n2)CCCC4)cc1`, in the data set on Cortical neurone (read-out: ED50 (the source's name)), the EC50 is 0.03 µM. Further, the Activity entry in data set [3] is “Antagonist”; in the data set listed under Mus musculus, “Non-toxic”. The result in the data set listed under Rattus norvegicus [2] (in the assay text read “6 uM” for “0.06 uM”) and in the data set listed under Rattus norvegicus [4] was inactive.
As for `Br.Cc1ccc(C(=O)Cn2c3c(sc2=N)CCCCC3)cc1`, the outcome in the data set on Cortical neurone was inactive. Moreover, the Activity entry in the data set listed under Mus musculus is on record as “Non-toxic”.
Regarding `Br.Cc1ccc(C(=O)Cn2c3c(sc2=N)CCCC3)cc1`, the outcome in the data set with Cortical neurone was Active. In addition, the Activity result in data set [1] is “Antagonist”; in the data set listed under Rattus norvegicus [2], 98%; in the data set listed under Rattus norvegicus [4], 131%.
For `Br.COc1ccc(C(=O)Cn2c3c(sc2=N)CCCC3)cc1`, the outcome with Cortical neurone was inactive. Moreover, the Activity entry in the data set listed under Mus musculus was “Non-toxic”.
For the compound `Br.N=c1sc2c(n1CC(=O)c1ccc([N+](=O)[O-])cc1)CC1CCCCC1C2` (stereo not given), the outcome in the data set with Cortical neurone was Active. Moreover, in the data set filed under Mus musculus, the Activity entry is reported as “Non-toxic”.
`O=[N+]([O-])c1ccc(-c2cn3c4c(sc3n2)CC2CCCCC2C4)cc1` (stereo not given): in the data set filed under Mus musculus, the Activity result is “Non-toxic”.
For `Br.Cc1ccc(C(=O)Cn2c3c(sc2=N)CC2CCCCC2C3)cc1` (stereo not given), the outcome in the data set on Cortical neurone was inactive. The Activity entry in the data set listed under Mus musculus is recorded as “Non-toxic”.

The record behind these values is ChEMBL document CHEMBL1148645, “Imino-tetrahydro-benzothiazole derivatives as p53 inhibitors: discovery of a highly potent in vivo inhibitor and its action mechanism” (J Med Chem, 2006).
